Series [1] addresses T1, Prostaglandin D2 receptor (Homo sapiens, UniProt Q13258).
T1 sequence (Q13258 whole entry): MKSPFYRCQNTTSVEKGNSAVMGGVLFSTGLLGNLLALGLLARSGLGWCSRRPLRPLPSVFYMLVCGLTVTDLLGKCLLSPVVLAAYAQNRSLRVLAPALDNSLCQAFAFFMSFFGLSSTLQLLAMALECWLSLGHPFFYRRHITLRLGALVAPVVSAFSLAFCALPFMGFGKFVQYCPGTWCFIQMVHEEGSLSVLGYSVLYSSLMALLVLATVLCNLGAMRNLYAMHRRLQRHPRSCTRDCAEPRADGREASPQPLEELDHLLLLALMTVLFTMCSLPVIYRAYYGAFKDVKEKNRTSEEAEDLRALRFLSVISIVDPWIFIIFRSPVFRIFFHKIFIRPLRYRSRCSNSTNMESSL
Put plainly: Displacement of [3H]PGD2 from human DP1 receptor expressed in HEK293 cells after 2 hrs by scintillation counting. The series is classed as cell-based. Put shortly:
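Disrupted HEK293 cells stably expressing human DP1 (10 µg protein/well) in 10 mM BES, 1 mM EDTA, 10 mM MnCl2, pH 7.0, incubated with [3H]PGD2 and increasing compound concentrations 2 h at 4 °C; glass-filter harvest and scintillation counting of retained radioactivity.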
For orientation: In a radioligand displacement assay an active substance lowers the binding of a labelled ligand.

A short description of series [2]: AUC in Hartley guinea pig at 10 mg/kg, po. In kind it is ADME, organism-based, Cavia porcellus. Also noted: dose 10 mg/kg, route oral. The following applies: plasma. The procedure, abridged: (§1)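 Guinea pigs fasted overnight, given 10 mg/kg orally as a 10 mg/mL suspension in 0.5% methylcellulose in water; plasma Cmax and AUC determined.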
Series [3] concerns the target T2, Chemoattractant receptor-homologous molecule expressed on Th2 cells (Cavia porcellus, UniProt Q56D28).
T2 sequence (Q56D28 whole entry): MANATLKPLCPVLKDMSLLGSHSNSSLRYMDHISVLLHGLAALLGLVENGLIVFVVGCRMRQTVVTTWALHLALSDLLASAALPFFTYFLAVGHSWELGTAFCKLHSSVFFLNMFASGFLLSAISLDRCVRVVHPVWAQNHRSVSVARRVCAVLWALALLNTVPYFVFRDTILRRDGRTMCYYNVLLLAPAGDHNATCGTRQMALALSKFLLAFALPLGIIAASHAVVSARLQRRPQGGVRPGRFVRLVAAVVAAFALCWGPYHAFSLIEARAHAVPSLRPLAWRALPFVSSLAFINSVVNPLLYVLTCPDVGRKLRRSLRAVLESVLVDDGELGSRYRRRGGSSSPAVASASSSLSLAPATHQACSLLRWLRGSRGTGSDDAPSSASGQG
Put plainly: Displacement of [3H]PGD2 from guinea pig CRTH2 receptor expressed in HEK293 cells after 2 hrs by scintillation counting. In kind it is cell-based. The procedure, abridged:
(§2)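 Disrupted HEK293 cells stably transfected with human or guinea pig CRTH2 (10 µg protein/well human; 20 µg protein/well guinea pig) in 10 mM BES, 1 mM EDTA, 10 mM MnCl2, pH 7.0, incubated with [3H]PGD2 and rising compound levels 2 h at 4 °C; filtered, scintillation counted; nonspecific binding with 10 µM DK-PGD2; IC50 for 50% binding loss; mean of ≥2 experiments.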

Series [4] in a line: Clearance in guinea pig liver microsomes. In kind it is ADME, Cavia porcellus, Microsome. The conditions noted are these: read-out: CLH.
A short description of series [5]: Cmax in Hartley guinea pig at 10 mg/kg, po. The following applies: in vivo. In kind it is ADME, organism-based, Cavia porcellus. More on the design: dose 10 mg/kg, route oral. The procedure, abridged:
as §1

For series [6], the target named is T3, Prostaglandin D2 receptor 2 (Homo sapiens, UniProt Q9Y5Y4).
T3 sequence (Q9Y5Y4 whole entry): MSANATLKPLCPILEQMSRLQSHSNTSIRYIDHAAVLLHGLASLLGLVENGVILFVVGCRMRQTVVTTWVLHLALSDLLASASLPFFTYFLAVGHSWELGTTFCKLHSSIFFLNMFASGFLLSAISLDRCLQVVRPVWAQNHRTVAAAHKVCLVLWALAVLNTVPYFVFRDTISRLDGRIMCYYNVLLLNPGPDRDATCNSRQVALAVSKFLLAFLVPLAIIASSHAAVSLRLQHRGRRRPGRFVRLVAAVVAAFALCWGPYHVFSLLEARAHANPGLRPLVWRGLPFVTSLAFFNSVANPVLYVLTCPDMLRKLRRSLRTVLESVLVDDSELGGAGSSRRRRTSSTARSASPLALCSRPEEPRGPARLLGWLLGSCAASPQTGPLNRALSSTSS
Put plainly: Displacement of [3H]PGD2 from human CRTH2 receptor expressed in HEK293 cells after 2 hrs by scintillation counting. In kind it is cell-based. The procedure, abridged:
as §2

SMILES strings stand for the structures.

By IC50 is commonly meant the midpoint of a concentration-inhibition curve. A word on the AUC: it is concentration integrated over time. As a reminder, the Cmax is the highest concentration seen after dosing.

Consider `O=C(O)COc1cccc(CCCn2cc(C(c3ccccc3)c3ccccc3)ccc2=O)c1`, for which the IC50 is above 1000 nM in series [1] and 256 nM in series [3]. Moreover, the AUC in series [2] was 5950 ng·h/mL. The CLint scaled in series [4] was found to be 120 mL/min/kg. This molecule also had a Cmax in series [5] of 840 ng/mL.

For `O=C(O)COc1cccc(CCCn2nc(C(c3ccccc3)c3ccccc3)ccc2=O)c1`, the figures for the IC50 in series [6] and in series [3] were 18 nM and 147 nM, respectively. The molecule also showed an AUC in series [2] of 2400 ng·h/mL. In series [5], this molecule registered a peak concentration (Cmax) of 730 ng/mL.

Turning to `O=C(O)COc1cccc(CCCn2cc(C(c3ccc(F)cc3)c3ccc(F)cc3)ccc2=O)c1`, the results for the IC50 in series [6] and in series [3] were 11 nM and 359 nM, respectively.

As for `O=C(O)COc1cccc(CCCn2cc(C(c3ccc(Cl)cc3)c3ccc(Cl)cc3)ccc2=O)c1`, the 50% inhibitory concentration (IC50) in series [6] was 9.2 nM; in series [3] it was above 1000 nM.

For the molecule `Cc1ccc(C(c2ccc(C)cc2)c2ccc(=O)n(CCCc3cccc(OCC(=O)O)c3)c2)cc1`, the IC50 stood at 6.2 nM in series [6] and 772 nM in series [3].

Turning to `COc1ccc(C(c2ccc(OC)cc2)c2ccc(=O)n(CCCc3cccc(OCC(=O)O)c3)c2)cc1`, the IC50 in series [6] came to 5.8 nM; in series [3], 211 nM.

Turning to `O=C(O)COc1cccc(OCCn2cc(C(c3ccccc3)c3ccccc3)ccc2=O)c1`, the IC50 in series [6] amounted to 99 nM; in series [3] it was 797 nM.

With `CC(Oc1cccc(CCCn2cc(C(c3ccccc3)c3ccccc3)ccc2=O)c1)C(=O)O` (stereo not given), the IC50 in series [6] is 17 nM; in series [3], 128 nM.

With `CCC(Oc1cccc(CCCn2cc(C(c3ccccc3)c3ccccc3)ccc2=O)c1)C(=O)O` (stereo not given), the 50% inhibitory concentration (IC50) in series [6] came to 502 nM; in series [3] it was 990 nM.

In series [3], `CC(C)(Oc1cccc(CCCn2cc(C(c3ccccc3)c3ccccc3)ccc2=O)c1)C(=O)O` gave an IC50 above 1000 nM.

As to `O=C(O)CCCOc1cccc(CCCn2cc(C(c3ccccc3)c3ccccc3)ccc2=O)c1`, the values for the IC50 in series [6] and in series [3] were 11 nM and 99 nM, respectively. In series [2], this molecule had an area under the curve (AUC) of 1020 ng·h/mL. Also, in series [5], the concentration peaked (Cmax) at 500 ng/mL.

Turning to `O=C(O)CCCOc1cccc(CCCn2nc(C(c3ccccc3)c3ccccc3)ccc2=O)c1`, the half-maximal inhibitory concentration (IC50) in series [1] was 5200 nM; in series [6] it was 13 nM; in series [3], 52 nM. In series [2], this molecule registered an AUC of 4850 ng·h/mL. In series [5], this molecule showed a Cmax of 2860 ng/mL.

`O=C(O)COc1cccc(CCCN(CCC(c2ccccc2)c2ccccc2)C(=O)c2ccccc2)c1`: the IC50 was found to be 9.7 nM in series [6] and 18 nM in series [3].

As to `COc1ccc(C(=O)N(CCCc2cccc(OCC(=O)O)c2)CCC(c2ccccc2)c2ccccc2)cc1`, the IC50 was 5.5 nM in series [6] and 17 nM in series [3]. Besides, the AUC in series [2] amounted to 270 ng·h/mL. In addition, the CLint scaled in series [4] was found to be 766 mL/min/kg. Besides, the Cmax in series [5] came out at 40 ng/mL.

The values are drawn from ChEMBL document CHEMBL1938331, “Discovery of novel and potent CRTH2 antagonists” (Bioorg Med Chem Lett, 2012).
